From ChEMBL document CHEMBL1671655, “Anidulafungin is fungicidal and exerts a variety of postantifungal effects against Candida albicans, C. glabrata, C. parapsilosis, and C. krusei isolates” (2009)
≈ marks a conversion by molar mass, not a printed value. Calls of active or inactive are those of the source. The calls are words filed in the database; no cut-off is given here. Starred links: 1 amine or outer side, 2 acyl side, 3 side chain; linkers in the order of their positions; H or OH if unused. Positions of bridges follow the written chain, without caps; N, C: chain ends. Non-standard residues stand in square brackets, D forms with d. Residues, ends and D or L forms follow the SMILES beside them. *: point of attachment. pTerphenylCO(4''-OnC5H11) = CCCCCOc1ccc(-c2ccc(-c3ccc(C(=O)*)cc3)cc2)cc1; Orn(4R-OH,5R-OH) = O=C([C@H](C[C@@H](O)[C@@H](O)N[*:3])N[*:1])[*:2]; hTyr(3S-OH,4S-OH) = N[C@H](C(=O)O)[C@H](O)[C@@H](O)c1ccc(O)cc1; Pro(3S-OH,4S-Me) = C[C@H]1CN[C@H](C(=O)O)[C@H]1O; Hyp = O=C(O)[C@@H]1C[C@@H](O)CN1

What was measured:
[1] = test system: Candida albicans; assay: Fungicidal activity against Candida albicans isolate 1 assessed as log reduction in bacterial count at MIC after 48 hrs by time-kill analysis; assay type: functional; conditions: isolate 1, 48 h
In short: (§1)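 Isolates subcultured twice on SDA, suspended to 0.5 McFarland, giving ~1 x 10^5 to 5 x 10^5 CFU/ml in MOPS-buffered RPMI 1640 (pH 7.0) with or without drug at multiples of MIC (MIC by CLSI M27-A3). Tubes shaken at 35°C with continuous drug. Sampled at 0–48 h, diluted 10-fold and plated on SDA; CFU counted after 48 h at 35°C. Run twice per isolate; means.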

[2] = test system: Candida parapsilosis; assay: Fungicidal activity against Candida parapsilosis isolate A assessed as log reduction in bacterial count at 16 times MIC after 48 hrs by time-kill analysis; assay type: functional; conditions: Lodderomyces parapsilosis
In short: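 Isolates subcultured twice on SDA, then suspended to 0.5 McFarland and diluted into RPMI 1640 (MOPS, pH 7.0) with or without anidulafungin, giving about 1 x 10^5 to 5 x 10^5 CFU/ml. Tubes were shaken at 35°C. Samples were taken at 0, 2, 4, 8, 12, 24 and 48 h, serially diluted 10-fold, plated on SDA, and CFU counted after 48 h at 35°C. Each isolate was run twice; mean values.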

[3] = test system: Candida parapsilosis; assay: Fungicidal activity against Candida parapsilosis isolate 1 assessed as log reduction in bacterial count at 4 times MIC after 48 hrs by time-kill analysis; assay type: functional; conditions: Lodderomyces parapsilosis, isolate 1, 48 h; in short: as §1
[4] = test system: Nakaseomyces glabratus; assay: Fungicidal activity against Candida glabrata isolate 2 assessed as log reduction in bacterial count at 16 times MIC after 48 hrs by time-kill analysis; assay type: functional; conditions: isolate 2, 48 h; in short: as §1
[5] = test system: Nakaseomyces glabratus; assay: Fungicidal activity against Candida glabrata isolate 3 assessed as log reduction in bacterial count at MIC after 48 hrs by time-kill analysis; assay type: functional; conditions: isolate 3, 48 h; in short: as §1
[6] = test system: Candida parapsilosis; assay: Fungicidal activity against Candida parapsilosis isolate 1 assessed as log reduction in bacterial count at 4 times MIC after drug exposure for 1 hr followed by washout measured after 48 hrs in the absence of drug by PAFE study; assay type: functional; conditions: Lodderomyces parapsilosis
In short: (§2)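 Inoculum about 1 x 10^5 to 5 x 10^5 CFU/ml in RPMI 1640 (MOPS, pH 7.0) with drug, shaken at 35°C for 1 h. Cells were then washed and centrifuged at 1,400 x g for 10 min (3 cycles) and resuspended in warm drug-free RPMI. Samples plated on SDA at 0, 2, 4, 8, 12, 24 and 48 h; CFU counted after 48 h at 35°C. Run twice per isolate; means.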

[7] = test system: Candida parapsilosis; assay: Fungicidal activity against Candida parapsilosis isolate S assessed as log reduction in bacterial count at 4 times MIC after drug exposure for 1 hr followed by washout measured after 48 hrs in the absence of drug by PAFE study; assay type: functional; conditions: Lodderomyces parapsilosis; in short: as §2
[8] = test system: Nakaseomyces glabratus; assay: Antifungal activity against Candida glabrata by NCCLS M27A broth microdilution method; assay type: functional
[9] = test system: Nakaseomyces glabratus; assay: Antifungal activity against Candida glabrata isolate 2 by CLSI M27-A3 broth microdilution method; assay type: functional
In short: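 CLSI M27-A3 broth microdilution in RPMI 1640 buffered to pH 7.0 with MOPS. Starting inoculum 0.5 x 10^3 to 2.5 x 10^3 cells/ml, incubated at 35°C. MIC read as the lowest concentration giving >50% growth reduction versus control. Each isolate tested on at least three occasions.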

[10] = test system: Candida parapsilosis; assay: Antifungal activity against Candida parapsilosis assessed as time period for bacterial regrowth inhibition after 1 hr drug exposure; assay type: functional
[11] = test system: Nakaseomyces glabratus; assay: Antifungal activity against Candida glabrata isolate 1 assessed as time period for bacterial growth inhibition at 16 times MIC after 1 hr drug exposure; assay type: functional
In short: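 Inoculum of about 1 x 10^5 to 5 x 10^5 CFU/ml in MOPS-buffered RPMI (pH 7.0), shaken at 35°C and exposed to drug for 1 h. Cells then washed and centrifuged three times and resuspended in drug-free warm RPMI. Samples plated on SDA at 0, 2, 4, 8, 12, 24 and 48 h, with CFU counted after 48 h at 35°C. Run twice per isolate; values are means.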

[12] = test system: Pichia kudriavzevii; assay: Increase in susceptibility to SDS in Candida krusei isolate ATCC 6258 assessed as cell wall damage at 4 times MIC after 1 hr relative to control; assay type: functional, organism-based
In short: (§3)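 Cells recovered 8 h after a 1-h drug exposure were grown in YPD with 1% glucose to exponential phase and adjusted to OD599 0.1. Undiluted culture and 10-fold serial dilutions were spotted onto YPD plates containing SDS (0.01 to 0.04%), then incubated 72 h at 30°C. Growth compared with unexposed control cells; triplicate.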

[13] = test system: Candida albicans; assay: Increase in susceptibility to SDS in Candida albicans isolate 1 assessed as cell wall damage at 16 times MIC after 1 hr relative to control; assay type: functional, organism-based; in short: as §3
[14] = test system: Nakaseomyces glabratus; assay: Increase in susceptibility to SDS in Candida glabrata isolate 3 assessed as cell wall damage at 16 times MIC after 1 hr relative to control; assay type: functional, organism-based; in short: as §3
[15] = test system: Pichia kudriavzevii; assay: Increase in susceptibility to SDS in Candida krusei isolate ATCC 6258 assessed as cell wall damage at 16 times MIC after 1 hr relative to control; assay type: functional, organism-based; in short: as §3
[16] = test system: Candida parapsilosis; assay: Increase in susceptibility to calcofluor white in Candida parapsilosis isolate A assessed as cell wall damage at MIC after 1 hr relative to control; assay type: functional, organism-based
In short: (§4)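 Candida given a 1-h anidulafungin pulse in MOPS-buffered RPMI 1640 (pH 7.0) at 35°C, washed three times by centrifugation, and regrown drug-free. Cells collected 8 h later, grown in YPD with 1% glucose to exponential phase, and set to OD599 0.1. Undiluted culture and 10-fold dilutions (4 µl) spotted on YPD plates with calcofluor white, then 30°C for 72 h. Triplicate; compared with no-drug cells.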

[17] = test system: Nakaseomyces glabratus; assay: Increase in susceptibility to calcofluor white in Candida glabrata isolate 3 assessed as cell wall damage at MIC after 1 hr relative to control; assay type: functional, organism-based
In short: (§5)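 Cells recovered 8 h after a 1-h drug exposure were grown to exponential phase in YPD with 1% glucose and adjusted to OD599 0.1. Undiluted and 10-fold serially diluted cultures were spotted onto YPD plates containing calcofluor white, then incubated at 30°C for 72 h. Growth compared with no-drug control cells; triplicate.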

[18] = test system: Candida albicans; assay: Increase in susceptibility to calcofluor white in Candida albicans ATCC 90028 assessed as cell wall damage at 4 times MIC after 1 hr relative to control; assay type: functional, organism-based; in short: as §5
[19] = test system: Candida parapsilosis; assay: Increase in susceptibility to calcofluor white in Candida parapsilosis isolate 1 assessed as cell wall damage at 4 times MIC after 1 hr relative to control; assay type: functional, organism-based; in short: as §4
[20] = test system: Candida albicans; assay: Antifungal activity against Candida albicans isolate 1 assessed as cell wall damage at MIC by Transmission electron microscopy; assay type: functional, organism-based
In short: (§6)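 Cells recovered 8 h after a 1-h drug exposure were grown on SDA for 24 h at 35°C. Colonies fixed at 4°C in 0.1 M cacodylate (pH 7.2) with 2% glutaraldehyde and 2% paraformaldehyde, ethanol-dehydrated and embedded in Lowicryl K4M. Thin sections examined by transmission EM.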

[21] = test system: Candida albicans; assay: Antifungal activity against Candida albicans isolate 1 assessed as cell wall damage at 4 times MIC by Transmission electron microscopy; assay type: functional, organism-based; in short: as §6
[22] = test system: Pichia kudriavzevii; assay: Antifungal activity against Candida krusei isolate 1 assessed as cell wall damage at 4 times MIC by Transmission electron microscopy; assay type: functional, organism-based; in short: as §6
[23] = test system: Candida parapsilosis; assay: Antifungal activity against Candida parapsilosis isolate A coincubated with mouse J774 macrophages assessed as macrophage induced bacterial cell killing at 4 times MIC (reference value: 19 +/- 9 %); assay type: functional

In the case of `CCCCCOc1ccc(-c2ccc(-c3ccc(C(=O)N[C@H]4C[C@@H](O)[C@@H](O)NC(=O)[C@@H]5[C@@H](O)[C@@H](C)CN5C(=O)[C@H]([C@@H](C)O)NC(=O)[C@H]([C@H](O)[C@@H](O)c5ccc(O)cc5)NC(=O)[C@@H]5C[C@@H](O)CN5C(=O)[C@H]([C@@H](C)O)NC4=O)cc3)cc2)cc1` [ANIDULAFUNGIN] ({pTerphenylCO(4''-OnC5H11)}-[Orn(4R-OH,5R-OH)]T[Hyp][hTyr(3S-OH,4S-OH)]T[Pro(3S-OH,4S-Me)]; lactam 1-C), the log reduction [1] is reported as 1.15 log CFU/ml, the log reduction [2] is reported as 3.42 log CFU/ml and the log reduction [3] is reported as 3.07 log CFU/ml. For the same compound, the log reduction [4] was 3.14 log CFU/ml, the log reduction [5] was 1 log CFU/ml and the log reduction [6] was 2.46. For the same compound, the log reduction [7] was 2.17, the MIC90 [8] was 0.06 µg/mL (≈ 0.0526 µM) and the MIC [9] was 0.03 µg/mL (≈ 0.0263 µM). The Time [10] was “>=12 hr”, the Time [11] was 8 h and the Activity [12] was “Active”. For the same compound, the Activity [13] was “Active”, the Activity [14] was “Active” and the Activity [15] was “Active”. The Activity [16] was “Active”, the Activity [17] was “Active” and the Activity [18] was “Active”. The Activity [19] was “Active”, the Activity [20] was “Active” and the Activity [21] was “Active”. The Activity [22] was “Active” and the “inhibition (INH)” value [23] was 42%.
